The source of these data is ChEMBL document CHEMBL1123083, “Synthesis and antiherpetic activity of (S)-, (R)-, and (+/-)-9-[(2,3-dihydroxy-1-propoxy)methyl]guanine, linear isomers of 2'-nor-2'-deoxyguanosine” (J Med Chem, 1985).

Structures are written as SMILES. ≈ marks a conversion by molar mass, not a printed value. Calls of active or inactive are those of the source. The calls are words filed in the database; no cut-off is given here.

In data set [1] the test system is Human alphaherpesvirus 1. Description: In vitro anti viral activity tested against HSV-1(Schooler) virus on Rabbit kidney cell cultures. Format: functional. As to conditions: Human alphaherpesvirus 1, kidney; read-out: ED50 (the source's name). The method in brief: (§1)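 Confluent primary rabbit kidney monolayers were preincubated with serial drug dilutions in EMEM with 2% fetal calf serum and neomycin. They were then challenged with about 10 TCID50 of HSV-1 Schooler or HSV-2 Curtis and incubated at 37 °C. Cytopathology was scored on day 5. ED50 is the concentration preventing cytopathology in half of the infected cultures.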

The test system of data set [2] is Human alphaherpesvirus 2. Kind of data set: In vitro anti viral activity tested against HSV-2(Curtis) virus on Rabbit kidney cell cultures. Format: functional. The note with it: Human alphaherpesvirus 2, kidney; read-out: ED50 (the source's name). The method in brief:
as §1

For data set [3], the system named is Human alphaherpesvirus 1. Kind of data set: Efficacy was evaluated against Systemic HSV-1 infection in mice at a daily dose of 0.8 mg/kg administered subcutaneously. As to conditions: mouse, in vivo, sc. On the set-up: dose 0.8 mg/kg, route subcutaneous. Format: ADME, organism-based. The method in brief:
(§2)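 ICR/Ha mice (10–20 g, mixed sex) were infected intraperitoneally with 50–100 LD50 of HSV-1 Schooler. Subcutaneous dosing of 0.1 mL twice daily for 4 days started immediately after infection. Groups were of about 10 mice. Survival was recorded daily for 15 days and reported as survivors/total and mean survival time (95% CI). Transformed survival times were compared with placebo-treated infected mice (p < 0.05).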

Data set [4] relates to Human alphaherpesvirus 1. Kind of data set: Efficacy was evaluated against Systemic HSV-1 infection in mice at a daily dose of 3.1 mg/kg administered subcutaneously. On the set-up: dose 3.1 mg/kg, route subcutaneous. The note with it: mouse, in vivo, sc. Format: ADME, organism-based. An outline of the steps: as §2
For data set [5], the system named is Human alphaherpesvirus 1. Kind of data set: Efficacy was evaluated against Systemic HSV-1 infection in mice at a daily dose of 3.1 mg/kg administered subcutaneously; Tested mice 10. It is filed as ADME, organism-based. Details: dose 3.1 mg/kg, route subcutaneous. The note with it: mouse, in vivo, sc. The method in brief:
as §2

Data set [6] deals with Human alphaherpesvirus 2. Description: In vitro anti viral activity tested against HSV-2(Curtis) virus on Rabbit kidney cell cultures; 25-50. Format: functional. As to conditions: Human alphaherpesvirus 2, kidney; read-out: ED50 (the source's name). The method in brief: as §1
In data set [7] the test system is Human alphaherpesvirus 1. Kind of data set: Efficacy was evaluated against Systemic HSV-1 infection in mice at a daily dose of 12.5 mg/kg administered subcutaneously; Tested mice 10. It is filed as organism-based. On the set-up: dose 12.5 mg/kg, route subcutaneous. As to conditions: mouse, in vivo, sc. An outline of the steps:
as §2

Data set [8] concerns DNA polymerase (Homo sapiens). Description: Evaluated for DNA polymerase inhibition activity against HeLa cells.
In data set [9] the test system is Human alphaherpesvirus 1. Kind of data set: Efficacy was evaluated against Systemic HSV-1 infection in mice at a daily dose of 12.5 mg/kg administered subcutaneously. It is filed as ADME, organism-based. On the set-up: dose 12.5 mg/kg, route subcutaneous. The note with it: mouse, in vivo, sc. An outline of the steps:
as §2

In data set [10] the test system is Human alphaherpesvirus 1. Description: Efficacy was evaluated against Systemic HSV-1 infection in mice at a daily dose of 0.8 mg/kg administered subcutaneously; Tested mice 10. Details: dose 0.8 mg/kg, route subcutaneous. It is filed as organism-based. The note with it: mouse, in vivo, sc. The method in brief: as §2
The subject of data set [11] is Human alphaherpesvirus 1. Description: Evaluated for DNA polymerase inhibition activity against herpes simplex virus-1 (HSV-1). Format: functional. An outline of the steps: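 Step II mixture supplied the phosphorylated test material. Step I: compound with HSV-1 thymidine kinase, 4 h, 37 °C. Step II: then HSV-1-infected HeLa crude extract plus GMP kinase, overnight, 30 °C. A 20 μL sample went to a 1 h, 37 °C DNA polymerase assay at pH 8 with activated salmon sperm DNA, 0.05 mM each dNTP ([³H]dTTP) and infected HeLa extract. (NH₄)₂SO₄ 0.1 M was present for the viral enzyme and omitted for the cellular polymerases. Read-out: TCA-precipitable radioactivity.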

The test system of the next data set is Human betaherpesvirus 5. Description: In vitro anti viral activity tested against HCMV(AD169) virus on MRC-5 cell monolayers; NA=Not active at 25 ug/mL. Format: functional, organism-based. The note with it: MRC5. An outline of the steps:
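MRC-5 monolayers were infected with HCMV AD169 for 1 h at 37 °C. Compound diluted in maintenance medium was then added and incubation continued for 7 days at 37 °C. Monolayers were stained and plaques counted. ED50 is the concentration reducing plaque number by 50%.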

Consider `Nc1nc(O)c2ncn(COCC(O)CO)c2n1` (stereo not drawn), for which the EC50 amounted to 3 µg/mL (≈ 11.8 µM) with Human alphaherpesvirus 1 [1] and 6 µg/mL (≈ 23.5 µM) in the data set with Human alphaherpesvirus 2 [2].
The term Inhibition denotes the change of the read-out against control, counted positive when it falls. A higher Inhibition goes with strong suppression. `Nc1nc(O)c2ncn(COCC(O)CO)c2n1` (single isomer, unassigned; form 1) [listing 1 of 2 here]: the Average survival with Human alphaherpesvirus 1 [3] is 6.3 days; in the data set with Human alphaherpesvirus 1 [4], 6.5 days; with Human alphaherpesvirus 1 [9], 7.5 days. Besides, the EC50 in the data set on Human alphaherpesvirus 1 [1] and with Human alphaherpesvirus 2 [6] was 25 µg/mL (≈ 97.9 µM) each time. Besides, the figures for the Survivors in the data set on Human alphaherpesvirus 1 [5], with Human alphaherpesvirus 1 [7] and in the data set with Human alphaherpesvirus 1 [10] were 1, 1 and 0, respectively. Further, the Inhibition in data set [8] is recorded as 0%; in the data set with Human alphaherpesvirus 1 [11], 7%.
`Nc1nc(O)c2ncn(COCC(O)CO)c2n1` (single isomer, unassigned; form 1) [listing 2 of 2 here]: the ED50 entry with Human betaherpesvirus 5 was “inactive”.
